Experimental data reported in ChEMBL document CHEMBL4138314, “Synthesis and Evaluation of N-Phenyl-3-sulfamoyl-benzamide Derivatives as Capsid Assembly Modulators Inhibiting Hepatitis B Virus (HBV)” (J Med Chem, 2018).
Converted amounts (≈) assume the structure as drawn. The source made the active and inactive calls. The calls are words filed in the database; no cut-off is given here.

Experiments:
hERG = hERG (Homo sapiens, UniProt Q12809); test: Inhibition of human ERG at 3 uM by automated patch clamp assay (reference value: 14%)
[1] = AUC (0 to last) in C57BL/6 mouse at 50 mg/kg, sc by LC-MS/MS analysis; assay type: ADME, organism-based; design: dose 50 mg/kg, time 0 - last, route subcutaneous; details: in vivo
[2] = AUC (0 to 24 hrs) in humanized mouse at 50 mg/kg, sc for 8 days measured on day 8 post last dose by LC-MS/MS analysis; assay type: ADME, organism-based; design: time < 24 hr, dose 50 mg/kg, route subcutaneous; details: in vivo
[3] = Kinetic solubility of the compound at pH 7.4 after 4 hrs by UPLC-UV analysis; assay type: physicochemical; details: buffer, read-out: Kinetic_solubility
[4] = biological target: 5-hydroxytryptamine receptor 2B (Homo sapiens, UniProt P41595); test: Agonist activity at 5-HT2B (unknown origin); assay type: functional
[5] = Tmax in C57BL/6 mouse at 50 mg/kg, po by LC-MS/MS analysis; assay type: ADME, organism-based; details: in vivo
Summary of the method: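 Single-dose PK in C57BL/6 mice given compound intravenously and orally, with oral doses of 10 and 50 mg/kg. Plasma clearance, volume of distribution and oral bioavailability were derived from the plasma profiles.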

[6] = Cmax in C57BL/6 mouse at 10 mg/kg, po by LC-MS/MS analysis; assay type: ADME, organism-based; design: dose 10 mg/kg, route oral; details: in vivo
Cytochrome P450 2C9 = Cytochrome P450 2C9 (Homo sapiens, UniProt P11712); test: Inhibition of CYP2C9 (unknown origin); assay type: ADME
Hepatitis B virus = test: Antiviral activity against Hepatitis B virus infected in human HepG2.117 cells assessed as inhibition of viral DNA level after 3 days by real time PCR; assay type: functional, organism-based; details: HepG2.117, 72 h
HepG2 = test: Cytotoxicity against human HepG2 cells after 4 to 6 days by resazurin assay; assay type: cell-based; details: hepg2
HBV genotype D = test: Antiviral activity against HBV genotype D infected in human HepG2.2.15 cells assessed as inhibition of viral DNA level treated twice for 3 days measured after 6 days by real time PCR; assay type: functional, organism-based; details: Hepatitis B virus
[7] = Plasma concentration in humanized mouse at 200 mg/kg, sc after 24 hrs by LC-MS/MS analysis; assay type: ADME, organism-based
[8] = Tmax in humanized mouse at 200 mg/kg, sc for 8 days measured on day 8 post last dose by LC-MS/MS analysis; assay type: ADME, organism-based; details: in vivo
[9] = Unbound fraction in human plasma; assay type: ADME, cell-free
[10] = Drug uptake in C57BL/6 mouse plasma at 50 mg/kg, sc after 24 hrs by LC-MS/MS analysis; assay type: ADME, organism-based
Summary of the method: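 C57BL/6 mice dosed subcutaneously once at 50 mg/kg, given to bypass first-pass metabolism; compound measured in plasma (ng/mL) and liver (ng/g) 24 h after dosing.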

[11] = AUC (0 to last) in C57BL/6 mouse at 50 mg/kg, po by LC-MS/MS analysis; assay type: ADME, organism-based; design: dose 50 mg/kg, route oral, time 0 - last; details: in vivo
Summary of the method: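 Single-dose PK in C57BL/6 mice after intravenous or oral dosing, with oral doses of 10 and 50 mg/kg; plasma clearance and volume of distribution taken from the i.v. arm.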

[12] = AUC (0 to last) in C57BL/6 mouse at 2.5 mg/kg, iv by LC-MS/MS analysis; assay type: ADME, organism-based; design: dose 2.5 mg/kg, route intravenous, time 0 - last; details: in vivo
[13] = AUC (0 to infinity) in humanized mouse at 200 mg/kg, sc measured on day 1 post dose by LC-MS/MS analysis; assay type: ADME, organism-based; design: dose 200 mg/kg, route subcutaneous, time infinity; details: in vivo
[14] = Half life in humanized mouse at 50 mg/kg, sc for 8 days measured on day 8 post last dose by LC-MS/MS analysis; assay type: ADME, organism-based; details: in vivo
[15] = Drug metabolism in mouse liver microsomes at 1 uM after 15 mins by LC-MS/MS analysis; assay type: ADME, microsome; details: read-out: Drug metabolism
Summary of the method: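 Compound incubated 15 min with human or mouse liver microsomes; stability expressed as percent turnover (metabolised) at 15 min.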

[16] = Drug uptake in humanized mouse liver at 200 mg/kg, sc after 24 hrs by LC-MS/MS analysis; assay type: ADME, organism-based; details: read-out: Drug uptake
Summary of the method: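 Uninfected humanized mice given 50 or 200 mg/kg subcutaneously once daily as a methocel suspension for 8 days; liver concentration measured 24 h after dosing.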

Cytochrome P450 1A2 = biological target: T1, Cytochrome P450 1A2 (Homo sapiens, UniProt P05177); test: Inhibition of CYP1A2 (unknown origin); assay type: ADME
T1 sequence (P05177 whole entry): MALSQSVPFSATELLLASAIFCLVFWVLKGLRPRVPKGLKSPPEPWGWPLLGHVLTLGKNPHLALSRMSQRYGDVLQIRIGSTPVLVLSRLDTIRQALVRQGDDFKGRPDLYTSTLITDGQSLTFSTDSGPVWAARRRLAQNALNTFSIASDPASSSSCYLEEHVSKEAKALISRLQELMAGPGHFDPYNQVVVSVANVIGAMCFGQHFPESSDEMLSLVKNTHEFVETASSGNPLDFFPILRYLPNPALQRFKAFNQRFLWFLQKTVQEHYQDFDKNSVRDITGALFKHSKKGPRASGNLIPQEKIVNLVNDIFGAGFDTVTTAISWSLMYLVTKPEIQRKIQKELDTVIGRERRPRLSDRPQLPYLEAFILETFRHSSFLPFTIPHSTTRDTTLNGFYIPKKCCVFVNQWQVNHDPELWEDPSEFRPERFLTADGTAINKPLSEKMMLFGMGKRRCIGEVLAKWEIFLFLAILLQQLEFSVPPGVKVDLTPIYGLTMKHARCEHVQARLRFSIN

[17] = Unbound fraction in mouse plasma; assay type: ADME, cell-free
Cytochrome P450 2C8 = biological target: T2, Cytochrome P450 2C8 (Homo sapiens, UniProt P10632); test: Inhibition of CYP2C8 (unknown origin); assay type: ADME
T2 sequence (P10632 whole entry): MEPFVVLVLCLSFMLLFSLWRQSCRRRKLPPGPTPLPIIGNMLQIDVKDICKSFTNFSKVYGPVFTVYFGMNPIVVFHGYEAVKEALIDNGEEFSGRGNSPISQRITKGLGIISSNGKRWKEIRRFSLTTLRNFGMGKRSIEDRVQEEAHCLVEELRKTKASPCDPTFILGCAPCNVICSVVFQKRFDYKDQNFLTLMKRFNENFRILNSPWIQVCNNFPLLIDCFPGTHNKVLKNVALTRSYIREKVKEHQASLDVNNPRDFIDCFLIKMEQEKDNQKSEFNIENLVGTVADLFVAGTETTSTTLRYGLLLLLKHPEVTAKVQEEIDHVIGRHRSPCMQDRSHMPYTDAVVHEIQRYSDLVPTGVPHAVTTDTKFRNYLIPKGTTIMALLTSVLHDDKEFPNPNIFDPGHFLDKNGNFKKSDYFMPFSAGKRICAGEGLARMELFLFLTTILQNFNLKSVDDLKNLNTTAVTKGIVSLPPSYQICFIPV

[18] = Cmax in humanized mouse at 50 mg/kg, sc measured on day 1 post dose by LC-MS/MS analysis; assay type: ADME, organism-based; design: dose 50 mg/kg, route subcutaneous; details: in vivo
[19] = Half life in C57BL/6 mouse at 50 mg/kg, sc by LC-MS/MS analysis; assay type: ADME, organism-based; details: in vivo
[20] = Tmax in humanized mouse at 50 mg/kg, sc for 8 days measured on day 8 post last dose by LC-MS/MS analysis; assay type: ADME, organism-based; details: in vivo
[21] = AUC (0 to 24 hrs) in humanized mouse at 200 mg/kg, sc measured on day 1 post dose by LC-MS/MS analysis; assay type: ADME, organism-based; design: dose 200 mg/kg, time < 24 hr, route subcutaneous; details: in vivo

5-hydroxytryptamine receptor 2B, sequence (P41595 whole entry): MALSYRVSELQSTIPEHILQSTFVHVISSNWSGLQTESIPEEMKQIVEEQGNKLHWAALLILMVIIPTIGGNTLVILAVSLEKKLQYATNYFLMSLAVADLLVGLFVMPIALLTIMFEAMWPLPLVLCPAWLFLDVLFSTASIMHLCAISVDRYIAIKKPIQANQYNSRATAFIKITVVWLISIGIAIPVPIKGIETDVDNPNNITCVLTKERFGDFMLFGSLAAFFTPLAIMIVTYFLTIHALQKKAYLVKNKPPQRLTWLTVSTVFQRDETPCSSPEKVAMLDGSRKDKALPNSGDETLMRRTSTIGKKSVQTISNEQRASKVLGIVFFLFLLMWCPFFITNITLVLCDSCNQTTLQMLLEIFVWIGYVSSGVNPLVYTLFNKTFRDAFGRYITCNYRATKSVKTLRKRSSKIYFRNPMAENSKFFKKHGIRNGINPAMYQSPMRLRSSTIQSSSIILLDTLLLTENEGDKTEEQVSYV
Cytochrome P450 2C9, sequence (P11712 whole entry): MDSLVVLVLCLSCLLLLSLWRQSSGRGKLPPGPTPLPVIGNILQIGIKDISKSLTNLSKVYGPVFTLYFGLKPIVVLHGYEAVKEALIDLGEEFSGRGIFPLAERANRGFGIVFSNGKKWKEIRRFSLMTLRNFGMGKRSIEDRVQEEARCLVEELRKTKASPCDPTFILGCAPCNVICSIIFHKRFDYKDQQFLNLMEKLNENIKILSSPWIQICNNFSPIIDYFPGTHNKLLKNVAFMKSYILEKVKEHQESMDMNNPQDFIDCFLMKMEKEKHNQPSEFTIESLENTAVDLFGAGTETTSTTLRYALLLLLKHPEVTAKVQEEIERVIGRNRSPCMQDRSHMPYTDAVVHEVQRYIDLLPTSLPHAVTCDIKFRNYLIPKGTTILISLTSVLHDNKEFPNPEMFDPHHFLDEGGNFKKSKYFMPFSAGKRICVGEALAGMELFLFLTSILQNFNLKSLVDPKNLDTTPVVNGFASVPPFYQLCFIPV
hERG, sequence (Q12809 whole entry): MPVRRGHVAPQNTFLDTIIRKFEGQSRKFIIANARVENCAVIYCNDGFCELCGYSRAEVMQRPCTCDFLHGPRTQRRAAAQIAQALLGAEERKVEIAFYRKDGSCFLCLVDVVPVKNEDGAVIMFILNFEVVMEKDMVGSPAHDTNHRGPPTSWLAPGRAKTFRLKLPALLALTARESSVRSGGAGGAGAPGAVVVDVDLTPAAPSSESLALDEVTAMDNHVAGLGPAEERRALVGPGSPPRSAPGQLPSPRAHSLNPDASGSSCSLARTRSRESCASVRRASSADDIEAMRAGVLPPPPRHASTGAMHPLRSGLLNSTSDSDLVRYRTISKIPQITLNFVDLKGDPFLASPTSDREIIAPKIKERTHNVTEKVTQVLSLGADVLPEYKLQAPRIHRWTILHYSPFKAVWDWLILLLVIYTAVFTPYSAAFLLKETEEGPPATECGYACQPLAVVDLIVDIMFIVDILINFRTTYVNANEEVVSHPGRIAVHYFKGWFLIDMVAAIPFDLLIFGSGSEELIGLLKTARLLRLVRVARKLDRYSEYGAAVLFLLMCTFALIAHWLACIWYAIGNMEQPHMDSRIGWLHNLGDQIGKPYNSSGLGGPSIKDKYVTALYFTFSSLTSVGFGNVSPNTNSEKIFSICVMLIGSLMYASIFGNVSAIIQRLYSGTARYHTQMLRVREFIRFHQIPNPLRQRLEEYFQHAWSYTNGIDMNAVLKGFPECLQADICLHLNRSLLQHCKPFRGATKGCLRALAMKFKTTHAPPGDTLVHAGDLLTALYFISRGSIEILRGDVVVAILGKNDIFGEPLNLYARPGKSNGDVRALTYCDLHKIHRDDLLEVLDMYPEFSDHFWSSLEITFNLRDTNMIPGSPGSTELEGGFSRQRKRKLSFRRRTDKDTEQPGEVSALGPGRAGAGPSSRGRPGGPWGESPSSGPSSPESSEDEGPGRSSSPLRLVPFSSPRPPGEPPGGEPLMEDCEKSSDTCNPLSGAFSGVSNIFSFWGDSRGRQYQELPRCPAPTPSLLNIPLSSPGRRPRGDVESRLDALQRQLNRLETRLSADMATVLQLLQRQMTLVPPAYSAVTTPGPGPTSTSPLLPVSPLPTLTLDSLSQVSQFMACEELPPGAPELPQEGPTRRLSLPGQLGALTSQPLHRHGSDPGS

Structure (SMILES): Cc1cc(NC(=O)c2cccc(S(=O)(=O)N[C@H]3CCOC3)c2)ccc1F
- inhibition at 3 µM (hERG): 31%
- AUC(0-t) [1]: 16900 ng·h/mL
- AUC at 24 h [2]: 19200 ng·h/mL
- solubility kinetic at 4 h [3]: 82 µM (≈ 31 µg/mL)
- Activity [4]: inactive
- Tmax [5]: 0.7 h
- Cmax [6]: 1940 ng/mL
- IC50 (Cytochrome P450 2C9): > 10 µM
- EC50 (Hepatitis B virus): 0.43 µM
- EC20 (HepG2): 10 to 30 µM
- EC50 (HBV genotype D): 0.12 µM
- concentration at 24 h [7]: 1820 ng/mL
- Tmax [8]: 1 h
- fraction unbound [9]: 0.081
- concentration at 24 h [10]: 102 ng/mL
- AUC(0-t) [11]: 16400 ng·h/mL
- AUC(0-t) [12]: 1240 ng·h/mL
- AUC(0-inf) [13]: 12700 ng·h/mL
- half-life [14]: 6.2 h
- metabolised at 0.25 h, 1 µM [15]: 51%
- concentration at 24 h [16]: 4880 ng/g
- IC50 (Cytochrome P450 1A2): > 10 µM
- fraction unbound [17]: 0.126
- IC50 (Cytochrome P450 2C8): > 10 µM
- Cmax [18]: 2190 ng/mL
- half-life [19]: 5.3 h
- Tmax [20]: 0.8 h
- AUC(0-t) at 24 h [21]: 12000 ng·h/mL
